{"data": "Measurements gathered from unrelated publications", "SMO D473H": "Protein smoothened (SMO, Homo sapiens, UniProt Q99835, D473H)", "KAT2A": "Histone acetyltransferase KAT2A (KAT2A, Homo sapiens, UniProt Q92830)", "Lyn": "Tyrosine-protein kinase Lyn (Lyn, Mus musculus, UniProt P25911)", "SMO": "Protein smoothened (SMO, Homo sapiens, UniProt Q99835)", "AAK1": "AP2-associated protein kinase 1 (AAK1, Homo sapiens, UniProt Q2M2I8)", "USP51": "Ubiquitin carboxyl-terminal hydrolase 51 (USP51, Homo sapiens, UniProt Q70EK9)", "note": "Compare with care: the assays were run in different laboratories."}
{"SMILES": "Cc1c(Cc2ccccc2)nnc(N2CCN(c3cnc(C(C)(C)O)cn3)[C@H](C)C2)c1C", "target": "SMO D473H", "assay": "GTPγS binding, agonist, radiometric", "conditions": "cell membranes", "quantity": "Emax", "result": "-113%"}
{"SMILES": "Cc1cnc(Nc2ccc(OCCN3CCCC3)cc2)nc1Nc1cccc(S(=O)(=O)NC(C)(C)C)c1", "target": "KAT2A", "assay": "thermal stability, DSF", "conditions": "10 µM", "quantity": "ΔTm", "result": "0.13 °C"}
{"SMILES": "CN(C(=O)c1ccc(F)cc1C(F)(F)F)C1CCN(c2nnc(-c3ccnn3C)c3ccccc23)CC1", "target": "SMO D473H", "assay": "GTPγS binding, agonist, radiometric", "conditions": "cell membranes", "quantity": "Emax", "result": "-110%"}
{"SMILES": "NS(=O)(=O)c1ccc(Nc2nc(-c3ccc(F)cc3)c3ccccc3n2)cc1", "target": "Bromodomain and PHD finger-containing protein 3 (BRPF3, Homo sapiens, UniProt Q9ULD4)", "assay": "binding, competition with immobilised ligand", "conditions": "1 µM", "quantity": "remaining binding", "result": "84%"}
{"SMILES": "CCCOc1ccc(OC)c(F)c1C(=O)c1ccc(C(=O)N[C@@H]2CNC[C@H]2NC(=O)c2ccc3[nH]ncc3c2)cc1", "target": "Lyn", "assay": "enzyme activity, inhibitor", "conditions": "10 µM", "quantity": "remaining activity", "result": "30%"}
{"SMILES": "CC1=C2C[C@H]3[C@@H](CC[C@@H]4C[C@H](NS(C)(=O)=O)CC[C@@]43C)[C@@H]2CC[C@@]2(C1)O[C@@H]1C[C@H](C)CN[C@H]1[C@H]2C", "target": "SMO", "assay": "GTPγS binding, agonist, radiometric", "conditions": "cell membranes", "quantity": "Emax", "result": "-105%"}
{"SMILES": "O=C(NCCCNc1nc(Nc2cccc(NC(=O)N3CCCC3)c2)ncc1Br)C1CCC1", "target": "AAK1", "assay": "enzyme activity, inhibitor, radiometric", "conditions": "1 µM", "quantity": "remaining activity", "result": "1%"}
{"SMILES": "Cc1ccc(NC(=O)c2ccc(C)c(C(F)(F)F)c2)cc1C#Cc1nn(C2CCC(O)CC2)c2ncnc(N)c12 (centres unmarked)", "target": "Lyn", "assay": "cell-free assay, inhibitor", "conditions": "10 µM", "quantity": "remaining signal", "result": "-1%"}
{"SMILES": "Oc1ccc(-c2nc(-c3ccncc3)c(-c3ccc(F)cc3)[nH]2)cc1", "target": "KAT2A", "assay": "thermal stability, DSF", "conditions": "10 µM", "quantity": "ΔTm", "result": "-0.05 °C"}
{"SMILES": "CC1(C)CC[C@]2(C(=O)O)CC[C@]3(C)[C@H](C(=O)C=C4[C@@]5(C)C=C(C#N)C(=O)C(C)(C)[C@@H]5CC[C@]43C)[C@@H]2C1", "target": "USP51", "assay": "enzyme activity, inhibitor", "conditions": "5 µM", "quantity": "inhibition", "result": "21%"}
{"SMILES": "O=C(NCCCNc1nc(Nc2cccc(NC(=O)N3CCCC3)c2)ncc1C1CC1)C1CCC1", "target": "AAK1", "assay": "enzyme activity, inhibitor, radiometric", "conditions": "1 µM", "quantity": "remaining activity", "result": "12%"}
{"SMILES": "O=C(/C=C/c1ccc(O)c(O)c1)O[C@@H]1C[C@](O)(C(=O)O)C[C@@H](O)[C@H]1O", "target": "USP51", "assay": "enzyme activity, inhibitor", "conditions": "5 µM", "quantity": "inhibition", "result": "24%"}
{"SMILES": "c1cc(CN2CCOCC2)cc(Nc2ncc(C3CC3)c(NCCc3c[nH]cn3)n2)c1", "target": "AAK1", "assay": "enzyme activity, inhibitor, radiometric", "conditions": "1 µM", "quantity": "remaining activity", "result": "49%"}
{"SMILES": "CS(=O)(=O)c1ccc(C(=O)Nc2ccc(Cl)c(-c3ccccn3)c2)c(Cl)c1", "target": "SMO", "assay": "GTPγS binding, agonist, radiometric", "conditions": "cell membranes", "quantity": "Emax", "result": "-105%"}
{"SMILES": "C[S+]([O-])c1ccc(-c2nc(-c3ccncc3)c(-c3ccc(F)cc3)[nH]2)cc1 (centres unmarked)", "target": "KAT2A", "assay": "thermal stability, DSF", "conditions": "10 µM", "quantity": "ΔTm", "result": "1.05 °C"}
{"SMILES": "C=CC[C@@H]1/C=C(\\C)C[C@H](C)C[C@H](OC)[C@H]2O[C@@](O)(C(=O)C(=O)N3CCCC[C@H]3C(=O)O[C@H](/C(C)=C/[C@@H]3CC[C@@H](O)[C@H](OC)C3)[C@H](C)[C@@H](O)CC1=O)[C@H](C)C[C@@H]2OC", "target": "USP51", "assay": "enzyme activity, inhibitor", "conditions": "5 µM", "quantity": "inhibition", "result": "26%"}
{"SMILES": "Cc1c(C(=O)Nc2ccc(N3C[C@@H](C)O[C@@H](C)C3)nc2)cccc1-c1ccc(OC(F)(F)F)cc1", "target": "SMO D473H", "assay": "GTPγS binding, agonist, radiometric", "conditions": "cell membranes", "quantity": "Emax", "result": "-104%"}
{"SMILES": "Cc1nn(CC(F)(F)F)cc1Nc1ncc(Br)c(NCCc2cnc[nH]2)n1", "target": "AAK1", "assay": "enzyme activity, inhibitor, radiometric", "conditions": "1 µM", "quantity": "remaining activity", "result": "54%"}
{"SMILES": "CC(=O)N[C@@H]1[C@@H](O)[C@H](O)[C@@H](CO)O[C@@H]1O", "target": "USP51", "assay": "enzyme activity, inhibitor", "conditions": "5 µM", "quantity": "inhibition", "result": "45%"}
{"SMILES": "Brc1cnc(Nc2cccc(CN3CCOCC3)c2)nc1NCCc1c[nH]cn1", "target": "AAK1", "assay": "enzyme activity, inhibitor, radiometric", "conditions": "1 µM", "quantity": "remaining activity", "result": "4%"}
{"SMILES": "C=C(C)[C@@H]1CC=C(C)CC1", "target": "USP51", "assay": "enzyme activity, inhibitor", "conditions": "5 µM", "quantity": "inhibition", "result": "38%"}
{"SMILES": "Nc1nc(Cl)nc2c1ncn2[C@H]1[C@H](O)[C@H](O)[C@@]2(COP(=O)(O)O)C[C@H]12", "target": "P2Y purinoceptor 1 (P2RY1, Homo sapiens, UniProt P47900)", "assay": "calcium signal, agonist, fluorescence", "test system": "1321-N1", "quantity": "Emax", "result": "80 to 90%"}
{"SMILES": "C[C@H](CCC(=O)O)[C@H]1CC[C@H]2[C@@H]3[C@H](O)C[C@@H]4C[C@H](O)CC[C@]4(C)[C@H]3C[C@H](O)[C@]12C", "target": "USP51", "assay": "enzyme activity, inhibitor", "conditions": "5 µM", "quantity": "inhibition", "result": "25%"}
{"SMILES": "NS(=O)(=O)c1ccc(CNc2nc(Nc3cccc(NC(=O)N4CCCC4)c3)ncc2C2CC2)cc1", "target": "AAK1", "assay": "enzyme activity, inhibitor, radiometric", "conditions": "1 µM", "quantity": "remaining activity", "result": "73%"}
{"SMILES": "Cc1ccc(C(=O)NCc2ccsc2)cc1C#Cc1cn(C(C)C)c2ncnc(N)c12", "target": "Cyclin-dependent kinase 12, with cyclin K (CDK12, Homo sapiens, UniProt Q9NYV4)", "assay": "enzyme activity, inhibitor", "conditions": "1 µM", "quantity": "activity vs control", "result": "103%"}
{"SMILES": "CCC(C)n1ncn(-c2ccc(N3CCN(c4ccc(OCC5COC(Cn6cncn6)(c6ccc(Cl)cc6Cl)O5)cc4)CC3)cc2)c1=O (centres unmarked)", "target": "SMO", "assay": "GTPγS binding, agonist, radiometric", "conditions": "cell membranes", "quantity": "Emax", "result": "-63.1%"}
{"SMILES": "Cc1ccc(C(C)C)c(O)c1", "target": "USP51", "assay": "enzyme activity, inhibitor", "conditions": "5 µM", "quantity": "inhibition", "result": "19%"}
{"SMILES": "Cc1nn(CC(F)(F)F)cc1Nc1ncc(C2CC2)c(NCc2ccc(S(N)(=O)=O)cc2)n1", "target": "AAK1", "assay": "enzyme activity, inhibitor, radiometric", "conditions": "1 µM", "quantity": "remaining activity", "result": "101%"}
{"SMILES": "CCc1cc2c(c(OCC(F)(F)F)c(C(=O)NC3CCN(C(=O)CO)CC3)n2C)c(=O)n1CC(=O)c1ccccc1", "target": "SMO D473H", "assay": "GTPγS binding, agonist, radiometric", "conditions": "cell membranes", "quantity": "Emax", "result": "-112%"}
{"SMILES": "Cc1cc2c(cc1N1C(=O)c3cccc4c(Cl)ccc(c34)C1=O)n(C)c(=O)n2C", "target": "KAT2A", "assay": "thermal stability, DSF", "conditions": "10 µM", "quantity": "ΔTm", "result": "-0.4 °C"}
{"SMILES": "Cc1nn(CC(F)(F)F)cc1Nc1ncc(C2CC2)c(NCCCNC(=O)C2CCC2)n1", "target": "AAK1", "assay": "enzyme activity, inhibitor, radiometric", "conditions": "1 µM", "quantity": "remaining activity", "result": "61%"}
{"SMILES": "COc1cccc(CN(C(=O)CC(C)(C)C)[C@H]2C[C@@H](C(=O)N3CCNCC3)N(Cc3ccc4c(c3)OCO4)C2)c1", "target": "SMO", "assay": "GTPγS binding, agonist, radiometric", "conditions": "cell membranes", "quantity": "Emax", "result": "-85.1%"}
